Test results published in ChEMBL document CHEMBL1155472, “Versatile synthesis of new cytotoxic agents structurally related to hemiasterlins” (Bioorg Med Chem Lett, 2010).
Active and inactive are the calls of the source. The rule behind the calls is not given here.

Experiments:
[1] = Cell cycle arrest in human UCI101 cells assessed as accumulation at G2 phase at 20 nM after 16 hrs using ethidium bromide staining by FACS analysis; assay type: functional, cell-based
[2] = Cell cycle arrest in human UCI101 cells assessed as accumulation at G2 phase at 25 nM after 16 hrs using ethidium bromide staining by FACS analysis; assay type: functional, cell-based
[3] = Cell cycle arrest in human UCI101 cells assessed as accumulation at G2 phase at 10 nM after 16 hrs using ethidium bromide staining by FACS analysis; assay type: functional, cell-based
[4] = Cytotoxicity against rat N1S1 cells after 2 days by Alamar blue staining; assay type: functional, cell-based; details: N1-S1, 48 h
Outline: (§1)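 UCI-101 human ovarian cancer cells and N1–S1 rat hepatoma cells were exposed to a range of concentrations for 2 days. Growth suppression was read by Alamar blue staining, with each concentration run in triplicate, and plotted against concentration.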

[5] = Inhibition of tubulin polymerization at 5 uM
Outline: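 Tubulin polymerization was run with a commercial polymerization assay kit, and polymerization curves were recorded over time. Colchicine and paclitaxel were run alongside as reference controls.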

[6] = Cytotoxicity against human UCI101 cells after 2 days by Alamar blue staining; assay type: functional, cell-based; details: UCI101, 48 h; outline: as §1
UCI101 = assay: Cytotoxicity against human UCI101 cells at 1 mM after 2 days by Alamar blue staining; assay type: functional, cell-based; outline: as §1
N1S1 = assay: Cytotoxicity against rat N1S1 cells at 1 mM after 2 days by Alamar blue staining; assay type: functional, cell-based; outline: as §1

Compound	Activity [1]	Activity [2]	Activity [3]	IC50 [4] [µM]	IC50 [6] [µM]	Activity (UCI101)	Activity (N1S1)	further results
C/C(=C\[C@H](C(C)C)N(C)C(=O)[C@@H](NC(=O)[C@@H](C)NC(C)(C)c1ccccc1)C(C)(C)C)C(=O)O	Active	Active	Active	0.02				Activity [5]: Active
C/C(=C\[C@H](C(C)C)N(C)C(=O)[C@@H](NC(=O)C(C)NC(C)(C)c1ccc2ccccc2c1)C(C)(C)C)C(=O)O (stereo partly drawn)				0.2	0.2			
C/C(=C\[C@H](C(C)C)N(C)C(=O)[C@@H](NC(=O)C(C)NC1CCCCC1)C(C)(C)C)C(=O)O (mixture of isomers)						Not toxic	Not toxic	
C/C(=C\[C@H](C(C)C)N(C)C(=O)[C@@H](NC(=O)[C@H](C)NC(C)(C)c1ccccc1)C(C)(C)C)C(=O)O				0.2	0.2			
CC(NC(C)(C)c1ccccc1)C(=O)N[C@H](C(=O)N(C)c1cccc(C(=O)O)c1)C(C)C (stereo partly drawn)						Not toxic	Not toxic	
C/C(=C\[C@H](C(C)C)N(C)C(=O)[C@@H](NC(=O)[C@@H](C)NC(C)(C)c1ccccc1)C(C)C)C(=O)O	11%	12%	4.7%		0.02			inhibition [5]: Active
